From ChEMBL document CHEMBL1125613, “Synthesis, receptor binding, and tissue distribution of 7 alpha- and 11 beta-substituted (17 alpha,20E)- and (17 alpha,20Z)-21-[125I]iodo-19-norpregna-1,3,5(10),20-tetraene-3,17-diols” (J Med Chem, 1991)

Species on record: Rattus norvegicus
Experiment: Biodistribution studied in the adrenals of immature Fischer female rats at 5 hour
Format: ADME, organism-based, Adrenal gland
Conditions: in vivo
Method in brief: (§1)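 Immature female Fischer rats (24 days old, 55–60 g), unanesthetized in retention cages, given 3 μCi (111 kBq) nca 125I-labeled steroid in 200 μL via lateral tail vein. Vehicle was 9% ethanol in saline with 1% Tween-80, filtered 0.22 μm. Killed at 5 h under ether; tissues KCl-washed, blotted, weighed, gamma-counted; % ID/g, average of 4–5 rats, % CV.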
Compound `C[C@@H]1Cc2cc(O)ccc2[C@H]2CC[C@@]3(C)[C@@H](CC[C@@]3(O)/C=C\[125I])[C@H]12` has a Concentration of 0.88%.

Species on record: Rattus norvegicus
Experiment: Biodistribution studied in the ovaries of immature Fischer female rats at 5 hour
Format: ADME, organism-based, Female gonad
Conditions: in vivo
Method in brief: as §1
`C[C@@H]1Cc2cc(O)ccc2[C@H]2CC[C@@]3(C)[C@@H](CC[C@@]3(O)/C=C/[125I])[C@H]12` was tested, and the Concentration was 2.91%.

These compounds were tested against Estrogen receptor (Mus musculus) (UniProt O08537+P19785) (assay: Relative binding affinity for murine cytoplasmic estrogen receptor as displacement of [3H]estradiol). Conditions: not given.
Sequence of Estrogen receptor (Mus musculus) (O08537 whole entry, looked up): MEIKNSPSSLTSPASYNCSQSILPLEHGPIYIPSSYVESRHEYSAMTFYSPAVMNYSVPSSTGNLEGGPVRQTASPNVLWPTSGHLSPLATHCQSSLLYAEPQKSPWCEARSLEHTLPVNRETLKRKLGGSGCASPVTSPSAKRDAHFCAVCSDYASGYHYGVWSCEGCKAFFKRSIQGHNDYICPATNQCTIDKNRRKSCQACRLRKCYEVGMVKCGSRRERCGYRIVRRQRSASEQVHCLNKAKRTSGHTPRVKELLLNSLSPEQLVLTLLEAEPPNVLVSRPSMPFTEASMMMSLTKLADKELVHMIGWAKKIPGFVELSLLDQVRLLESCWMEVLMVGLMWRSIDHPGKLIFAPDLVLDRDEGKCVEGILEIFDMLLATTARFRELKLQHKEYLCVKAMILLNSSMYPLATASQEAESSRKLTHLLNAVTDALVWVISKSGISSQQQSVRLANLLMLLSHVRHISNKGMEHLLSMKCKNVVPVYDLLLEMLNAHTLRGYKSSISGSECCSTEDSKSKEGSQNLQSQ
Sequence of Estrogen receptor (Mus musculus) (P19785 whole entry, looked up): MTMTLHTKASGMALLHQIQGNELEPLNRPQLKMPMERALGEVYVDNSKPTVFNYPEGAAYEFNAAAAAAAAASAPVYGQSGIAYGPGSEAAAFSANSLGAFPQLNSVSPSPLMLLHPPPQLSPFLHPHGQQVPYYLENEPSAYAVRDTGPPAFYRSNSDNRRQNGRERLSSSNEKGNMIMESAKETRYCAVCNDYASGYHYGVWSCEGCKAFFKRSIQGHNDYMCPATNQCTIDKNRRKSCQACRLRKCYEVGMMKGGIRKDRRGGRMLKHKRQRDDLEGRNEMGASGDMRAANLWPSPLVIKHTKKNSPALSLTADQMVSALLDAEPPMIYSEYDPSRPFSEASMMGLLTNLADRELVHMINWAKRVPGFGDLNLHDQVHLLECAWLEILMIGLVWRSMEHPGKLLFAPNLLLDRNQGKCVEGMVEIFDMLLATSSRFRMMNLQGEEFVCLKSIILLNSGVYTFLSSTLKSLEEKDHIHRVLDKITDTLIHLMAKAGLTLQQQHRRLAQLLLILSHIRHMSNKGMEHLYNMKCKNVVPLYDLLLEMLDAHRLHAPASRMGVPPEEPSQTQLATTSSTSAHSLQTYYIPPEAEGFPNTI
Format: protein assay
Method in brief: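 Murine uterine cytoplasmic extract incubated 18 h at 0–4 °C with 20 nM [3H]estradiol, with or without competitor at 2 nM to 20 μM. Concentration for 50% competition of specific binding was read from the curve. RBA = 100 × ratio of estradiol to competitor concentration at 50% competition. Mean of three experiments.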
Work on `C=C[C@]1(O)CC[C@H]2[C@@H]3CCc4cc(O)ccc4[C@H]3[C@@H](OC)C[C@@]21C` yielded a relative binding affinity (RBA) of 13.5. For `C[C@]12CC[C@@H]3c4ccc(O)cc4CC[C@H]3[C@@H]1CC[C@@]2(O)/C=C/I`, the relative binding affinity (RBA) was 32.8. Compound `C[C@]12CC[C@@H]3c4ccc(O)cc4CC[C@H]3[C@@H]1CC[C@@]2(O)/C=C\I` has a relative binding affinity (RBA) of 46.7. `C#C[C@]1(O)CC[C@H]2[C@@H]3[C@H](C)Cc4cc(O)ccc4[C@H]3CC[C@@]21C` gave a relative binding affinity (RBA) of 73.1. Work on `C[C@@H]1Cc2cc(O)ccc2[C@H]2CC[C@@]3(C)[C@@H](CC[C@@]3(O)/C=C\I)[C@H]12` yielded a relative binding affinity (RBA) of 44.9. `CCO[C@H]1C[C@@]2(C)[C@@H](CC[C@@]2(O)/C=C\I)[C@@H]2CCc3cc(O)ccc3[C@H]21` gave a relative binding affinity (RBA) of 30.8. With `CO[C@H]1C[C@@]2(C)[C@@H](CC[C@@]2(O)/C=C/I)[C@@H]2CCc3cc(O)ccc3[C@H]21` the relative binding affinity (RBA) was 27.7. For `CO[C@H]1C[C@@]2(C)[C@@H](CC[C@@]2(O)/C=C\I)[C@@H]2CCc3cc(O)ccc3[C@H]21`, the relative binding affinity (RBA) was 32. With `CCO[C@H]1C[C@@]2(C)[C@@H](CC[C@@]2(O)/C=C/I)[C@@H]2CCc3cc(O)ccc3[C@H]21` the relative binding affinity (RBA) was 21.6. With `C[C@@H]1Cc2cc(O)ccc2[C@H]2CC[C@@]3(C)[C@@H](CC[C@@]3(O)/C=C/I)[C@H]12` the relative binding affinity (RBA) was 43.2. With `C#C[C@]1(O)CC[C@H]2[C@@H]3CCc4cc(O)ccc4[C@H]3[C@@H](OC)C[C@@]21C` the relative binding affinity (RBA) was 15.3. `C#C[C@]1(O)CC[C@H]2[C@@H]3CCc4cc(O)ccc4[C@H]3[C@@H](OCC)C[C@@]21C` gave a relative binding affinity (RBA) of 21. Compound `C=C[C@]1(O)CC[C@H]2[C@@H]3[C@H](C)Cc4cc(O)ccc4[C@H]3CC[C@@]21C` has a relative binding affinity (RBA) of 58.1.
